Results gathered from unrelated publications.
Each line is one published result; the experiments were not run side by side.
Target: Serine/threonine-protein kinase MARK2 (MARK2, Homo sapiens, UniProt Q7KZI7)

Nc1ncnc2occ(-c3ccc(NC(=O)Nc4cc(C(F)(F)F)ccc4F)cc3)c12
remaining signal (cell-free assay; inhibitor; 20 µM): 22%

NS(=O)(=O)c1ccc(CNc2nc(Nc3cccc(NC(=O)N4CCCC4)c3)ncc2C2CC2)cc1
remaining activity (enzyme activity; inhibitor; radiometric; 1 µM): 93%

CNC(=O)c1cc(Oc2ccc(NC(=O)Nc3ccc(Cl)c(C(F)(F)F)c3)cc2)ccn1
inhibition (enzyme activity; inhibitor; 0.3 µM): 28%

CC(C)CC(=O)N1CCc2nc(-c3ccc(Br)cc3)nc(N(C)Cc3ccccc3)c2C1
remaining binding (cell-free assay; competition with immobilised ligand; 0.1 µM): 100%

CNc1cc(Oc2cc(C(=O)Nc3cc(N4CCN(C)CC4)cc(C(F)(F)F)c3)ccc2C)ncn1
inhibition (target engagement in cells; inhibitor; chemoproteomics; Huh-7; 1 µM): -25.4%

CNc1cccc2cc(C(=O)Nc3ccc(C(=O)O)cc3)c(=O)[nH]c12
inhibition (enzyme activity; inhibitor; 10 µM): -5.3%

CS(=O)(=O)c1cc(C2(NC(=O)c3cncc4c3cnn4-c3ccc(F)cc3)CC2)ccn1
remaining binding (cell-free assay; competition with immobilised ligand; 1 µM): 100%

O=C(NCCCNc1nc(Nc2cccc(NC(=O)N3CCCC3)c2)ncc1Br)C1CCC1
remaining activity (enzyme activity; inhibitor; radiometric; 1 µM): 2%

Cc1cc(NC(=O)c2cccc3cc(-c4cccc5[nH]nc(N)c45)ccc23)ccc1F
activity vs control (enzyme activity; inhibitor; 0.1 µM): 94%

FC(F)(F)Oc1cccc(-c2cnc3ccc(-c4ccncc4)nn23)c1
activity vs control (enzyme activity; inhibitor; radiometric; 5 µM): 99%

O=C(N[C@H]1CCCCC/C=C\C2C[C@@]2(C(=O)O)NC(=O)[C@@H]2C[C@@H](Oc3ccncc3)CN2C1=O)OC1CCCC1 (stereo partly drawn)
remaining binding (binding; competition with immobilised ligand; 1 µM): 81%

Cc1nn(CC(F)(F)F)cc1Nc1ncc(Br)c(NCCc2cnc[nH]2)n1
remaining activity (enzyme activity; inhibitor; radiometric; 1 µM): 55%

C[C@@H]1CN(c2cc(-c3nn(C)c4ccc(OC5(C)CC5)cc34)ncn2)C[C@H](C)O1
remaining binding (cell-free assay; competition with immobilised ligand; 1 µM): 89%

NS(=O)(=O)c1ccc(CNc2nc(Nc3cccc(CN4CCOCC4)c3)ncc2C2CC2)cc1
remaining activity (enzyme activity; inhibitor; radiometric; 1 µM): 98%

COc1cccc2c(NCc3ccccc3)nc(-n3c(N)nc4ccccc43)nc12
inhibition (target engagement in cells; inhibitor; chemoproteomics; 20 mM): -7.2%

Oc1cccc(-c2nc(N3CCOCC3)c3oc4ncccc4c3n2)c1
remaining signal (cell-free assay; 0.5 µM): 92.9%

Cc1c(C(=O)O)cc(-c2ccc(C3CCNCC3)cc2)c2ccc(-c3ccc(C(F)(F)F)cc3)cc12
remaining binding (binding; competition with immobilised ligand; 1 µM): 100%

Brc1cnc(Nc2cccc(CN3CCOCC3)c2)nc1NCCc1c[nH]cn1
remaining activity (enzyme activity; inhibitor; radiometric; 1 µM): 5%
